Source: PubChem
RGS4 block = human RGS4 inhibition; P49798; HEK293 M3R/RGS4 inducible, Fluo-4 calcium flux; hits give high values; triggered by carbachol at its EC20; B-score at 10 µM; 310,000 tested, 0.45% active;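 active means B-score, a plate-corrected calcium signal, over three deviations above library mean, with baseline fluorescence within five deviations of library mean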;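 further: RGS4 expression induced by doxycycline in cells with stable M3 receptor; B-score is computed from the integrated fluorescence ratio over baseline after carbachol; higher B-score means a larger calcium signal and so more RGS4 inhibition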
Target sequence (P49798 whole entry, looked up): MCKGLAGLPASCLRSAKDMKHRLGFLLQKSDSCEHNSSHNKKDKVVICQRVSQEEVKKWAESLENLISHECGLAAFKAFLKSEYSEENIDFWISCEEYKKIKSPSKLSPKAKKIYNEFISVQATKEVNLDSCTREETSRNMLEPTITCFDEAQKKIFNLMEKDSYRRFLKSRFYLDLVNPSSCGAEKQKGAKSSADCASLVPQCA
Cl transport mod = modulates chloride dependent transport by human KCC2; Q9H2X9; KCC2 cells, thallium flux FluoZin-2 fluorescence; B-score of Tl+ flux slope (higher = more flux/activation; lower = inhibition) at 10 µM; 190,000 tested, 2.2% active;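 active means thallium flux slope and its plate-corrected score both differing from the plate sample mean at a set confidence after two filtering rounds, in either direction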;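 further: slope of fluorescence scaled to starting intensity during 10 to 20 s after thallium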
MrgX1 ag = agonists of human MrgX1 receptor; 310,000 tested, 0.44% active; B-score at 10 µM; MrgX1-HEK293 cells, Fluo-4 calcium fluorescence, agonist mode; hits give high values; Q96LB2;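 active means calcium response B-score plate-corrected fluorescence ratio at least 3 library SD, with starting fluorescence B-score inside 5 SD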
Target sequence (Q96LB2 whole entry, looked up): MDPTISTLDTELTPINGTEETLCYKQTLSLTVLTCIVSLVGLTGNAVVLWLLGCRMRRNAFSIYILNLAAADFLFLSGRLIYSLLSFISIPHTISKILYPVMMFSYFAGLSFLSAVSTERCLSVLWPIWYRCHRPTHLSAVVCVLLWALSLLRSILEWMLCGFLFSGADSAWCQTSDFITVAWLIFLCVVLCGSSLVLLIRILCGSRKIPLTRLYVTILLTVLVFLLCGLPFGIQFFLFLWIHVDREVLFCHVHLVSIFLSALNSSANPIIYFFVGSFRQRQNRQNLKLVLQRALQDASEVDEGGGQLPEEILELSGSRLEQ
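Material: MrgX1-expressing HEK293 cells / Dosing: compound as first of three additions / Incubation: overnight seeding, then 1 h dark dye loading / Signal: Fluo-4 NW calcium fluorescence / Evaluation: B-scored fluorescence response ratio / Benchmarks: positive and negative control wells on each plate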
MrgX1 antag = antagonists of human MrgX1 receptor; Q96LB2; MRGX1-HEK293 calcium flux, Fluo-4, BAM8-22 antagonism; hits give low values; B-score at 10 µM; 310,000 tested, 1.3% active;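 active means calcium-response B-score plate-corrected more than 3 library SD below zero, starting fluorescence within 5 deviations, no agonist response on first addition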;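 further: peak minus trough fluorescence over baseline after final BAM8-22 challenge near maximal dose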
MrgX1 PAM = allosterically activates human MrgX1 receptor signaling. Q96LB2. MrgX1-HEK293, Fluo-4 calcium flux, FDSS; hits give high values. B-score at 10 µM. 310,000 tested, 0.63% active. AID 588675;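 active means plate-corrected calcium response at least 3 library SD above typical, normal starting fluorescence, not activating the receptor alone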;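 further: compound read alongside a low EC10 to EC30 dose of BAM8-22 agonist; peak minus trough fluorescence over baseline measured at the second addition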
RGS4 pot = potentiators or activators of RGS4; HEK293 M3R/inducible RGS4, carbachol calcium flux Fluo4; hits give low values; B-score at 10 µM; 310,000 tested, 0.92% active; AID 463111;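 active means B-score of the integrated calcium signal more than 4 SD below the library mean, with starting fluorescence not abnormally high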;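 further: negative B-score means reduced calcium response which marks RGS4 activation or potentiation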
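Reagent: ECmax carbachol challenge; Test system: M3R-expressing HEK293 line, RGS4 induced by doxycycline; Schedule: overnight RGS4 induction, 30 min dye load 37 °C, 20 min compound RT; Detection: calcium dye Fluo4 fluorescence; Read-out: Agonist-evoked peak-minus-minimum fluorescence over baseline, integrated ratio, B score.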
KCC2 secondary = KCC2 (human) modulation, secondary assay | shares compounds with Cl transport mod | HEK293-KCC2, thallium flux, FluoZin2 fluorescence; hits give high values | normalised thallium flux (F/F0 slope) at 10 µM | 3,700 tested, 15% active | AID 1713;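 active means thallium flux slope above the same plate's solvent-only control mean plus 3 SD; inconclusive means the two replicate wells disagree; inactive means no significant difference from solvent-only control wells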
KCC2 bumet counter = bumetanide-insensitive thallium flux in KCC2 cells with ouabain, counter-screen | AID 1714 | shares compounds with Cl transport mod | HEK293-KCC2 + bumetanide/ouabain, thallium flux FluoZin2; hits give high values | normalized thallium flux at 10 µM | 3,700 tested, 49% active;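 active means thallium entry rate above the same plate's blocked-transporter control wells by more than 3 SD; inconclusive means the two repeat wells disagree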;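 further: raw slope of fluorescence over initial fluorescence between 10 and 20 s after thallium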
KCC2 secondary2 = KCC2 (human) modulation, second secondary assay. shares compounds with Cl transport mod. HEK293-KCC2, thallium flux FluoZin2 fluorescence; actives lie on both sides; F/F0 rise rate, 10–20 s post-thallium. normalized thallium flux at 10 µM. 3,700 tested, 23% active. AID 1715;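 active means thallium flux slope more than 3 SD above or below the plate's solvent-only control mean, mostly below; inconclusive means the two repeat wells disagreed; inactive means no significant shift from solvent-only controls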
HEK counter1 = acts in parental HEK cells, KCC2 counter-screen | 3,700 tested, 46% active | shares compounds with Cl transport mod | HEK293 parental cells, thallium flux FluoZin2, ouabain; baseline-ratio fluorescence slope, 10–20 s after thallium | thallium flux rate (normalised fluorescence) at 10 µM;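 active means thallium flux rate significantly above the same plate's solvent-only control wells, beyond their mean plus 3 SD; inconclusive means the two replicate wells gave conflicting results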
KCC2 ouabain = modulates human KCC2 on retest with ouabain. shares compounds with Cl transport mod. HEK293-KCC2, thallium flux FluoZin2 fluorescence; bidirectional: low = inhibitor, high = activator. raw Tl+ flux slope (below DMSO = inhibition, above = activation) at 10 µM. 3,700 tested, 48% active. AID 1717;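 active means thallium flux slope beyond 3 SD from same-plate DMSO control mean in most replicates, usually higher, sometimes lower; inconclusive means repeat tests gave conflicting results; inactive means no significant difference from controls in most replicates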;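 further: slope of initial-normalized fluorescence between seconds 10 and 20 after thallium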
HEK counter2 = counter-screen for KCC2 modulators: effect in parental HEK293 cells; shares compounds with Cl transport mod; thallium flux slope at 10 µM; AID 1718; thallium flux FluoZin-2 fluorescence slope; 3,700 tested, 33% active;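 active means thallium flux slope above the same plate's solvent-control mean plus 3 SD in both duplicate wells; inconclusive means duplicate wells that disagreed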;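 further: run without ouabain in cells lacking the KCC2 cotransporter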
Large screens that a line does not name were inactive (follow-up assays come after a bar, where shown). Rows were chosen to be rich in hits. Some 4.7% of all compounds tested hit in one or more screens of this group.

CCc1cc2c3c(c(=O)oc2cc1OC(C)C(=O)O)CCCC3 (configuration not stated)	none (no result: Cl transport mod)
O=C(NCCCCc1ccccc1)C1CC(c2cccc(F)c2)=NO1 (configuration not stated)	Cl transport mod -2.7 | KCC2 secondary inactive | KCC2 bumet counter inactive | KCC2 secondary2 0.025 | HEK counter1 inactive | KCC2 ouabain inactive | HEK counter2 inactive
O=C(CSc1nc(-c2ccc(F)cc2)nc2ccc(F)cc12)Nc1cccc(C(=O)O)c1	none
CCOc1ccc(N2CC(C(=O)Nc3c(C)n(C)n(-c4ccccc4)c3=O)CC2=O)cc1 (configuration not stated)	Cl transport mod -5 | KCC2 secondary inactive | KCC2 bumet counter inactive | KCC2 secondary2 inactive | HEK counter1 inactive | KCC2 ouabain inactive | HEK counter2 inactive
CCn1c(COC(=O)CNC(=O)c2cc(OC)c(OC)c(OC)c2)nc2cc(S(=O)(=O)N(C)C)ccc21	none (no result: Cl transport mod)
c1ccc(OCc2nn3c(C4CCCCC4)nnc3s2)cc1	Cl transport mod -3.6 | KCC2 secondary inactive | KCC2 bumet counter inactive | KCC2 secondary2 0.024 | HEK counter1 inconclusive | KCC2 ouabain 0.013 | HEK counter2 inactive
CC(C)OCCCNc1ccc(N2C(=O)CCCC2=O)cc1[N+](=O)[O-]	none (no result: Cl transport mod)
O=C(Nc1nc(-c2cccs2)cs1)c1ccc(Cl)s1	Cl transport mod 3.1 | KCC2 secondary inactive | KCC2 bumet counter 0.015 | KCC2 secondary2 inactive | HEK counter1 0.0086 | KCC2 ouabain inactive | HEK counter2 inactive
CC#CC(=O)N1CCC(C(=O)Nc2ccc(Oc3ccccc3)nc2)CC1	none (no result: Cl transport mod)
O=C(CN1C(=O)COc2ccc(S(=O)(=O)N3CCOCC3)cc21)Nc1cccc(Cl)c1	none (no result: Cl transport mod)
c1ccc(-n2c(-c3ccncc3)nnc2-c2ccco2)cc1	none (no result: Cl transport mod) | KCC2 secondary inactive | KCC2 bumet counter inactive | KCC2 secondary2 inactive | HEK counter1 inactive | KCC2 ouabain inactive | HEK counter2 inactive
Cc1nn(-c2ccccc2)c(C)c1/C=N/n1c(-c2ccccc2Br)n[nH]c1=S	Cl transport mod 10 | KCC2 secondary inactive | KCC2 bumet counter 0.042 | KCC2 secondary2 inactive | HEK counter1 0.011 | KCC2 ouabain inconclusive | HEK counter2 inconclusive
COc1ccccc1C(=O)Nc1ccc2c(c1)CN(Cc1cnc(C)s1)CC2	none (no result: Cl transport mod)
O=C(NC(=S)N1CCN(c2ccc(F)cc2)CC1)c1cccs1	Cl transport mod 32 | KCC2 secondary 0.012 | KCC2 bumet counter 0.12 | KCC2 secondary2 0.11 | HEK counter1 0.12 | KCC2 ouabain 0.11 | HEK counter2 0.11
COc1ccccc1C(=O)NNC(=O)C(=O)NC(C)(C)C	Cl transport mod 34 | KCC2 secondary inactive | KCC2 bumet counter 0.042 | KCC2 secondary2 0.044 | HEK counter1 0.03 | KCC2 ouabain 0.043 | HEK counter2 0.029
Cc1onc(-c2c(F)cccc2Cl)c1C(=O)N1CCc2ccccc2C1	none
Cc1csc(N(C(=O)Cc2ccccc2F)c2ccccc2)n1	none
CCn1c(SCC(=O)NC2(C#N)CCCCC2)nc2ccccc2c1=O	none (no result: Cl transport mod)
CCS(=O)(=O)NCc1ccc2c(c1)cc(C)n2C	Cl transport mod -3.1 | KCC2 secondary inactive | KCC2 bumet counter inactive | KCC2 secondary2 inactive | HEK counter1 inactive | KCC2 ouabain inactive | HEK counter2 inactive
COc1ccccc1N1CCN(S(=O)(=O)CCNC(=O)c2ccccc2Br)CC1	none (no result: Cl transport mod)
C=CCSc1ncnc2sc(C)c(C)c12	Cl transport mod 4.79 | KCC2 secondary inactive | KCC2 bumet counter 0.0229 | KCC2 secondary2 inactive | HEK counter1 0.0132 | KCC2 ouabain inactive | HEK counter2 0.0129
COc1cccc(CNC(=O)c2cc3oc4ccccc4c3n2C)c1OC	Cl transport mod 7.5 | KCC2 secondary inactive | KCC2 bumet counter inactive | KCC2 secondary2 inactive | HEK counter1 inactive | KCC2 ouabain inactive | HEK counter2 inactive
Cc1cccc(-c2nc(=S)c3c(n2Cc2ccco2)CCCC3)c1	Cl transport mod 21 | KCC2 secondary inactive | KCC2 bumet counter 0.021 | KCC2 secondary2 inactive | HEK counter1 0.018 | KCC2 ouabain 0.032 | HEK counter2 0.015
Cc1ccc(NC(=O)c2ccc3nccnc3c2)c(C)c1	none (no result: Cl transport mod)
CN1CC(=O)Nc2ccc([N+](=O)[O-])cc2C1=O	none (no result: Cl transport mod)
CCOC(=O)c1ccc(NC(=O)c2cccc(C)c2[N+](=O)[O-])cc1	none
CC1=NN(c2nc3ccccc3s2)C(O)(C(F)(F)F)C1 (configuration not stated)	Cl transport mod 5.8 | KCC2 secondary inactive | KCC2 bumet counter 0.011 | KCC2 secondary2 inactive | HEK counter1 0.012 | KCC2 ouabain inconclusive | HEK counter2 0.013
O=C(NCCc1ccccc1)c1nc2nc(-c3cccs3)cc(C(F)(F)F)n2n1	Cl transport mod -2.5 | KCC2 secondary inactive | KCC2 bumet counter inactive | KCC2 secondary2 inactive | HEK counter1 inactive | KCC2 ouabain inactive | HEK counter2 inactive
O=C(O)CCSc1ncnc2sc(-c3ccccc3)cc12	Cl transport mod 51 | KCC2 secondary inconclusive | KCC2 bumet counter 0.056 | KCC2 secondary2 0.043 | HEK counter1 0.056 | KCC2 ouabain 0.055 | HEK counter2 0.033
CC1Cc2nc(SCC(=O)NCC3CCCO3)n(C)c(=O)c2S1 (configuration not stated)	none (no result: Cl transport mod)
